Source: PubChem BioAssay
Compounds with a hit are over-represented: about 3.3% of the library has one in this group of screens.
Xi reactivation = X-chromosome reactivation activator. 360,000 tested, 0.055% active. XiGFP mouse fibroblasts, % GFP-positive cells imaging, 3 d; cells co-treated with 5-aza-dC sensitizer; scaled so ellipticine positive control = 100%. activation, % at 7.58 µM;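 active = mean normalized replicate activation at least 10% and every replicate at or above 10%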
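Material: XiGFP fibroblasts, SV40-immortalized. Buffer or medium: DMEM plus 5-aza-dC sensitizer. Compound: single concentration per compound, delivered by pin transfer. Times: 3 days compound exposure. Controls: ellipticine 6 µM.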
FGF22 binding = binders of recombinant human FGF22 by thermal shift | Q9HCT0 | SYPRO orange fluorescence; percent of sucrose octasulfate shift, DMSO zero | activity (Tm shift, normalised), % at 9.99 µM | 340,000 tested, 1.5% active;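 active = mean Tm shift, scaled 0 neutral to 100 positive control, at about 1.3% or above, every replicate too, limit read from the data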
Statin myotox sup = protects C2C12 myotubes from simvastatin toxicity. 330,000 tested, 0.78% active. AID 602340. ATP luminescence, 48 h; scaled: DMSO 0, geranylgeraniol control 100. rescue of ATP level, % at 7.49 µM;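 active = mean ATP rescue above about 67%, or every replicate alone reaching that limit, limit read from the data, passing the limit was not always enough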;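 also: myotubes were challenged with 10 µM simvastatin during compound exposure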
E-selectin induc = induces E-selectin expression in human endothelial cells. P16581. HUVEC E-selectin immunofluorescence imaging; normalized: neutral wells 0, TNF-alpha wells 100. activation, % at 7.58 µM. 260,000 tested, 0.37% active;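 active = mean E-selectin-positive cell signal at least 10% of the positive control, reached in at least 60% of replicates, without over 20% cell loss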
Target sequence (P16581 whole entry, looked up): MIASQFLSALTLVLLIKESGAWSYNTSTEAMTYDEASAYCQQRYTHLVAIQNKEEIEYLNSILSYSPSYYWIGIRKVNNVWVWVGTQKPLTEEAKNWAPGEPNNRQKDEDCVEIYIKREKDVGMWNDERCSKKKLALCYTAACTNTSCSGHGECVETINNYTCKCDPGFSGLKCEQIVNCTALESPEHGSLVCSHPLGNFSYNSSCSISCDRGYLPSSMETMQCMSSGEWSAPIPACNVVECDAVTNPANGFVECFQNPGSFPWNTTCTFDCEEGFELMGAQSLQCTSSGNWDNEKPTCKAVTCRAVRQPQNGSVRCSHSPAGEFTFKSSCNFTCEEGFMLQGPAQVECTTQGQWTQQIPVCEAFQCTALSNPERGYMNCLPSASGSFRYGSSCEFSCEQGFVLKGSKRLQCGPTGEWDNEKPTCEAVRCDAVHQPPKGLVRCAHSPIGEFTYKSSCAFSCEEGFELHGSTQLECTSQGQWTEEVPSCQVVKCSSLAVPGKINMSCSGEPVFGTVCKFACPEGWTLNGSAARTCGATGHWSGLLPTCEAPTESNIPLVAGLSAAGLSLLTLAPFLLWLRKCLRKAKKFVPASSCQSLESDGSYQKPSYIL
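Read-out: % PE-positive cells | Test system: HUVEC | Doses: One compound dose added by pin transfer | Buffer or medium: EGM-2 over gelatin coat | Signal: Immunofluorescence imaging | Benchmarks: TNF-alpha, DMSO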
DENV2 CPE = protects cells from dengue virus 2 cytopathic effect | DENV2-infected cells, cytopathic effect rescue, plate reader | CPE inhibition, % at 9.99 µM | 350,000 tested, 1.7% active; in the data active = CPE inhibition above about 20%, passing the limit was not always enough; tested in BHK-21 cells
PglD inh = blocks C. jejuni PglD acetyltransferase activity; 360,000 tested, 0.098% active; inhibition, % at 12.5 µM; purified PglD enzyme, DTNB colorimetric CoA detection; in the data active = inhibition above about 16%, passing the limit was not always enough
Numbers stand for hits.

What do the screens show for `O=C(C1CCCC1)N1CCCCN2[C@H](CO)[C@@H](c3ccc(-c4cccc(F)c4)cc3)[C@@H]2C1`?
FGF22 binding: inactive; DENV2 CPE: inactive; PglD inh: inactive

How did CC(=O)Nc1ccc2c(c1)C(=O)N(C)[C@H]1CC[C@H](CC(=O)NCc3ccc(F)cc3)O[C@H]1CO2 do in these assays?
Xi reactivation: inactive; FGF22 binding: inactive; Statin myotox sup: inactive; E-selectin induc: inactive; DENV2 CPE: inactive; PglD inh: inactive

Results for CC(=O)Nc1cccc(C(=O)Nc2cccc(S(=O)(=O)NCc3ccco3)c2)c1 ?
Xi reactivation: inactive; FGF22 binding: inactive; Statin myotox sup: inactive; E-selectin induc: inactive; DENV2 CPE: inactive; PglD inh: inactive

What do the screens show for `CN1CCN(C(=O)C[C@@H]2C[C@H]3c4cc(NC(=O)NC5CCCCC5)ccc4O[C@H]3[C@@H](CO)O2)CC1`?
Xi reactivation: inactive; FGF22 binding: inactive; Statin myotox sup: inactive; E-selectin induc: inactive; DENV2 CPE: inactive; PglD inh: inactive

What do the screens show for `C[C@@H]1CN([C@@H](C)CO)C(=O)Cc2cc(NC(=O)c3ccncc3)ccc2O[C@@H]1CN(C)C(=O)Nc1ccc(C(F)(F)F)cc1`?
Xi reactivation: inactive; FGF22 binding: inactive; Statin myotox sup: inactive; E-selectin induc: 74; DENV2 CPE: inactive; PglD inh: inactive

What do the screens show for `C[C@@H]1CN([C@@H](C)CO)C(=O)c2cc(NC(=O)c3ccccc3)ccc2O[C@@H](C)CCCCO[C@@H]1CN(C)C(=O)CCC(F)(F)F`?
Xi reactivation: inactive; FGF22 binding: inactive; E-selectin induc: inactive; DENV2 CPE: 28.6; PglD inh: inactive

How did CCCC#Cc1ccc2c(c1)O[C@@H](CN(C)C(=O)c1ccncc1)[C@H](C)CN([C@@H](C)CO)S2(=O)=O do in these assays?
Xi reactivation: inactive; FGF22 binding: inactive; Statin myotox sup: inactive; E-selectin induc: 118; DENV2 CPE: inactive; PglD inh: inactive

How did C[C@@H]1CCCCO[C@H](CN(C)C(=O)Nc2ccc(F)cc2)[C@H](C)CN([C@@H](C)CO)C(=O)c2cc(NC(=O)Nc3ccc(F)cc3)ccc2O1 do in these assays?
Xi reactivation: inactive; FGF22 binding: inactive; DENV2 CPE: inactive; PglD inh: inactive

Results for CCS(=O)(=O)N1CCC(C(=O)NCc2ccc(OC)cc2)CC1 ?
Xi reactivation: inactive; FGF22 binding: 43.3; Statin myotox sup: inactive; DENV2 CPE: inactive; PglD inh: inactive

How did O=S(=O)(NCCC1=CCCCC1)c1ccc(Br)cc1 do in these assays?
Xi reactivation: inactive; FGF22 binding: inactive; Statin myotox sup: inactive; E-selectin induc: inactive; DENV2 CPE: 119; PglD inh: inactive

How did COc1ccc2c3c([nH]c2c1)[C@H](CO)N(S(C)(=O)=O)CC31CCN(CC2CCCC2)CC1 do in these assays?
Xi reactivation: inactive; FGF22 binding: inactive; E-selectin induc: inactive; DENV2 CPE: 28

How did CN(C)CCCNC(=O)C[C@H]1CC[C@H]2[C@@H](COC[C@@H](O)CN2CC2CCCC2)O1 do in these assays?
Xi reactivation: inactive; FGF22 binding: inactive; Statin myotox sup: inactive; E-selectin induc: inactive; DENV2 CPE: inactive; PglD inh: inactive

How did COCC(=O)N1[C@@H](CO)[C@@H](c2ccccc2)C12CN(C(=O)c1cccc(F)c1)C2 do in these assays?
Xi reactivation: inactive; FGF22 binding: inactive; E-selectin induc: inactive; DENV2 CPE: 29

Results for C[C@H]1CCCCO[C@@H](CN(C)C(=O)Nc2ccccc2)[C@@H](C)CN([C@@H](C)CO)C(=O)c2cc(NC(=O)Nc3ccc(C(F)(F)F)cc3)ccc2O1 ?
Xi reactivation: inactive; FGF22 binding: inactive; E-selectin induc: inactive; DENV2 CPE: 36

How did C[C@H](CO)N1C[C@H](C)[C@H](CN(C)Cc2ccc(-c3ccccc3)cc2)Oc2ncc(C#CCN(C)C)cc2C1=O do in these assays?
Xi reactivation: inactive; FGF22 binding: inactive; Statin myotox sup: inactive; E-selectin induc: inactive; DENV2 CPE: inactive; PglD inh: inactive

Results for CC(=O)OCC(=O)C1CCC2C3CC=C4CC(O)CCC4(C)C3CCC12C (stereo not given) ?
Xi reactivation: inactive; FGF22 binding: inactive; Statin myotox sup: inactive; E-selectin induc: inactive; DENV2 CPE: inactive; PglD inh: inactive

Results for CC(C)NC(=O)N(C)C[C@H]1OCCCC[C@H](C)Oc2ccc(NC(=O)Nc3ccc(F)cc3)cc2C(=O)N([C@@H](C)CO)C[C@H]1C ?
Xi reactivation: inactive; FGF22 binding: inactive; E-selectin induc: inactive; DENV2 CPE: 56; PglD inh: inactive

What do the screens show for `C[C@H]1CN([C@@H](C)CO)S(=O)(=O)c2ccc(-c3cccc(C#N)c3)cc2O[C@@H]1CN(C)C(=O)Nc1cc(F)ccc1F`?
Xi reactivation: inactive; FGF22 binding: inactive; Statin myotox sup: inactive; E-selectin induc: inactive; DENV2 CPE: inactive; PglD inh: inactive

How did Cc1ccc(S(=O)(=O)N2CC[C@@H]3[C@H]2c2cc(-c4cccc(C#N)c4)ccc2N(C)[C@H]3CO)cc1 do in these assays?
Xi reactivation: inactive; FGF22 binding: inactive; Statin myotox sup: inactive; E-selectin induc: inactive; DENV2 CPE: inactive; PglD inh: inactive

How did O=C(C[C@@H]1CC[C@@H](NC(=O)Nc2ccccc2F)[C@@H](CO)O1)NCc1ccc(F)cc1 do in these assays?
Xi reactivation: inactive; E-selectin induc: inactive; DENV2 CPE: inactive

How did COc1ccc2c3c(n(C)c2c1)[C@H](CO)N(S(C)(=O)=O)CC31CCN(CC2CC2)CC1 do in these assays?
Xi reactivation: inactive; FGF22 binding: inactive; E-selectin induc: inactive; DENV2 CPE: inactive

Results for CCSc1nnc2nc(C)cc(C)n12 ?
PglD inh: inactive

What do the screens show for `CN(C)c1ccc(C=C2C=C(c3ccccc3)OC2=O)cc1`?
Xi reactivation: inactive; FGF22 binding: inactive; Statin myotox sup: inactive; E-selectin induc: inactive; DENV2 CPE: inactive; PglD inh: inactive

What do the screens show for `O=C(C[C@H]1C=C[C@H](NC(=O)c2cccc(F)c2)[C@@H](CO)O1)Nc1nccs1`?
Xi reactivation: inactive; FGF22 binding: inactive; Statin myotox sup: inactive; E-selectin induc: inactive; DENV2 CPE: inactive; PglD inh: inactive

Results for Cn1nnc2cc(C(=O)Nc3ccccc3)ccc21 ?
Xi reactivation: inactive; FGF22 binding: inactive; Statin myotox sup: inactive; DENV2 CPE: inactive; PglD inh: inactive

Results for CCCC(=O)Nc1ccc2c(c1)C(=O)N(C)C[C@H](OC)[C@H](C)CN(C(=O)c1ccncc1)[C@H](C)CO2 ?
Xi reactivation: inactive; Statin myotox sup: inactive; E-selectin induc: inactive; DENV2 CPE: inactive; PglD inh: inactive

How did Cc1nc2cc(NC(=O)CS(=O)(=O)c3ccccc3)ccc2s1 do in these assays?
Xi reactivation: inactive; FGF22 binding: inactive; Statin myotox sup: inactive; E-selectin induc: inactive; DENV2 CPE: inactive; PglD inh: inactive

What do the screens show for `CC(=O)N1[C@@H]2c3ccc(-c4ccccc4)c(=O)n3C[C@H]1[C@H](CO)[C@H]2C(=O)Nc1ccccc1`?
Xi reactivation: inactive; FGF22 binding: inactive; Statin myotox sup: inactive; E-selectin induc: inactive; DENV2 CPE: 48.1; PglD inh: inactive

What do the screens show for `CC(C)NC(=O)Cn1c(=O)n(CC(=O)N2CCCCC2)c(=O)c2sccc21`?
Xi reactivation: inactive; FGF22 binding: inactive; Statin myotox sup: 101.1; E-selectin induc: inactive; DENV2 CPE: inactive; PglD inh: inactive
